# CHRM4 PAM: human M4 muscarinic receptor positive allosteric modulators, primary screen, CHO-K1 cells, Fluo-8 calcium fluorescence. 0.4% of 360,000 active. activation, % at 3 µM. Muscarinic acetylcholine receptor M4 (Homo sapiens), P08173. AID 624126, 2012. CHO-K1 hM4/Gqi5, ACh EC20; 0% = ACh EC20, 100% = maximal ACh;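 active means activation above its plate's cutoff, the mean activation of sample wells plus 3 SD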
# Target sequence (P08173 whole entry, looked up): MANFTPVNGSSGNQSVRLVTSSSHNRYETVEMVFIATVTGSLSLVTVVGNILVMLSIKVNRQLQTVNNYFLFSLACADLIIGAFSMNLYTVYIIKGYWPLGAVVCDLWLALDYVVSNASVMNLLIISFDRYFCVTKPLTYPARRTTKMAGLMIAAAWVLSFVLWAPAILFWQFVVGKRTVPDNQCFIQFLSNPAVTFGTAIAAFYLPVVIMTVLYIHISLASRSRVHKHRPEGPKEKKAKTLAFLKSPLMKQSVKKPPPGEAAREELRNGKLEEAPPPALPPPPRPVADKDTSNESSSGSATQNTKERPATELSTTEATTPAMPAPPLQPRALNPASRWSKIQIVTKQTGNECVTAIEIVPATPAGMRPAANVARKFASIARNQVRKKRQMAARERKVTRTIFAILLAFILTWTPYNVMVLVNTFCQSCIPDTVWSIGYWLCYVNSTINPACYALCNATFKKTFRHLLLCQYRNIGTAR
# CHRM4 agonist: human M4 muscarinic receptor agonists, primary screen, CHO-K1 cells, Fluo-8 calcium fluorescence | 0.14% of 360,000 active | Muscarinic acetylcholine receptor M4 (Homo sapiens), P08173 | activation, % at 3 µM | CHO-K1 hM4/Gqi5; vehicle 0%, full acetylcholine response 100%;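 active means activation above the run mean over all test wells plus 3 SD, cut at about 32% in these data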;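 further: peak over basal fluorescence ratio per well then scaled between controls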
# CHRM5 PAM: human M5 muscarinic receptor positive allosteric modulators, primary screen, CHO-K1 cells, Fluo-8 calcium fluorescence; Muscarinic acetylcholine receptor M5 (Homo sapiens), P08912; 0.3% of 360,000 active; CHO-K1 hM5, ACh EC20 PAM; 0% = ACh EC20, 100% = ACh EC100; activation, % at 3 µM;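 active means activation above the run cutoff, the mean activation of all test compounds plus 3 SD, cut at about 18% in these data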
#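 Assay system: CHO-K1 hM5 cells / Incubation: Fluo-8 loading 80 min at 37 °C plus 30 min room temperature / Technique: Fluo-8 calcium dye fluorescence, kinetic read / Repeats: single replicate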
# M5 ag: human M5 muscarinic receptor agonists, primary screen, CHO-K1 cells, Fluo-8 calcium fluorescence | AID 624037, 2012 | 0.19% of 360,000 active | CHO-K1 hM5 cells; 0% DMSO wells, 100% maximal acetylcholine response | activation, % at 3 µM;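 active means activation above the run's mean over test compounds plus 3 SD, cut at about 23% in these data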;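 further: signal is peak over basal fluorescence ratio across the kinetic read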
# M5 antag: human M5 muscarinic receptor antagonists, primary screen, CHO cells, Fluo-8 calcium fluorescence; 0.59% of 360,000 active; Muscarinic acetylcholine receptor M5 (Homo sapiens), P08912; inhibition, % at 3 µM; CHO-hM5 cells, ACh EC80; AID 624040, 2012;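 active means inhibition above a per-plate cutoff, the mean of that plate's test compounds plus 3 SD, cut at about 27% in these data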
# CHRM4 antagonist: human M4 muscarinic receptor antagonists, primary screen, CHO cells, Fluo-8 calcium fluorescence | 0.73% of 360,000 active | inhibition, % at 3 µM | CHO-hM4 cells, ACh EC80 | Muscarinic acetylcholine receptor M4 (Homo sapiens), P08173;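 active means inhibition above its plate's cutoff, the mean inhibition of sample wells plus 3 SD, cut at about 27% in these data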
# A number is an active result; . = inactive; / = not tested or not shown. Shown are actives, neighbours in structure and some others; about 1.8% of the full set was active somewhere.
SMILES,CHRM4 PAM,CHRM4 agonist,CHRM5 PAM,M5 ag,M5 antag,CHRM4 antagonist
CCOC(=O)c1ccc(Nc2sc(C(=O)c3cccc([N+](=O)[O-])c3)c(N)c2C#N)cc1,.,.,.,.,.,.
Cc1cc(N2CCCCC2)nc(NCc2ccccc2)n1,.,36.8,.,33.3,.,.
Cc1ccc(S(=O)(=O)N(C)C)cc1NC(=O)C(C)N(C)Cc1sccc1C (centres undefined),.,.,.,.,30,.
COc1cccc(NC(=O)c2ccccc2Oc2ccccc2)c1,.,.,.,.,.,.
Nc1ncnc2c1ncn2C1CCCC1,.,.,.,.,.,.
O=C(CNC(=O)c1ccccc1F)NCc1ccccn1,.,.,.,.,.,.
CC(=O)Nc1ccc(C(=O)OCC(=O)NCc2ccccc2)cc1,.,.,.,.,27,.
O=[N+]([O-])c1cc2oc3c(c2c(C=NCc2ccccc2)c1O)CCCC3,.,.,.,.,.,35
O=C1N=C(N2CCN(c3ccccc3)CC2)S/C1=C/c1cccs1,.,.,.,.,27,.
Cc1ccccc1C(=O)NNC(=O)CCC(=O)Nc1cccc(Cl)c1C,.,.,19,.,.,.
Cc1ccc(C(=O)N(CC(=O)NC2CCCC2)c2ccccc2Cl)s1,.,.,.,.,.,.
CC1CCCCC12NC(=O)N(CC(=O)Nc1ccccc1F)C2=O (centres undefined),21.9,.,.,.,.,.
C=C[C@@H]1c2cc(C)ccc2N(S(=O)(=O)c2ccc(C)cc2)[C@H](c2ccccc2)C1(C#N)C#N,.,.,19,.,.,.
Cc1ccc(S(=O)(=O)N(Cc2ccccc2)c2ccccc2C(=O)N2CCCCC2)cc1,.,.,.,.,.,.
O=c1c2ccccc2[nH]c(=S)n1CCCN1CCN(c2ccccc2F)CC1,.,.,.,.,.,.
O=C(Nc1ccccc1N1CCOCC1)c1cc(-c2ccco2)nc2ccccc12,.,.,.,.,.,35
COc1ccc(NC2c3ccccc3C(=O)N2c2ccccn2)cc1Cl (centres undefined),.,.,.,.,.,79
O=C(C[n+]1cc(-c2ccccc2)n2c1CCC2)c1cccs1,.,.,.,.,.,.
NC(=O)CC(NC(=O)Cc1cccc2ccccc12)c1ccc(NCC2CC2)c([N+](=O)[O-])c1 (centres undefined),.,.,.,.,.,.
COc1ccccc1C(c1c(N)n(C)c(=O)n(C)c1=O)C(C)[N+](=O)[O-] (centres undefined),.,.,.,.,27.9,.
O=S(=O)(/N=S1\CC=CCN1S(=O)(=O)c1ccccc1)c1ccccc1 (centres undefined),.,60,.,34,.,.
O=C(NCc1ccccc1)C(c1ccco1)N(C(=O)c1csnn1)c1ccccc1 (centres undefined),.,.,.,.,.,.
Cc1ccc(C)c(NC(=O)Cc2nc(CNCC(C)C)cs2)c1,.,.,.,.,.,.
CC(C)CN=Cc1c(O)c([N+](=O)[O-])cc2oc3c(c12)CCCC3,.,.,.,.,.,.
CCC1(c2ccc(F)cc2)NC(=O)N(CC(=O)Nc2ccc(C(N)=O)cc2)C1=O (centres undefined),.,.,.,.,.,.
SMILES,CHRM4 PAM,CHRM4 agonist,CHRM5 PAM,M5 ag,M5 antag,CHRM4 antagonist
Cc1ccc(/C=C/C(=O)NC2CCCCCCC2)o1,28,.,.,.,.,.
O=C1CSC(c2ccccn2)N1c1ccccc1F (centres undefined),.,.,.,.,30,.
COc1ccc2oc(C(=O)OCC(=O)N(C)c3c(N)n(Cc4ccccc4)c(=O)[nH]c3=O)c(C)c2c1,.,.,.,.,.,.
CCC(C)(C)c1ccc(OCCCC[n+]2cccc(C)c2)c(C(C)(C)CC)c1,.,.,.,.,27.6,47.1
CC(C)C[C@H](CO)N(Cc1ccccc1)S(=O)(=O)N(Cc1ccccc1)[C@@H](CO)CC(C)C,.,.,.,.,.,33.5
Cn1c(=O)c2ncn(CC(=O)Nc3nc(-c4ccc(Cl)cc4)cs3)c2n(C)c1=O,.,.,.,.,.,.
Cc1ccc(C)c(N(CC(=O)N2CCCC2)S(C)(=O)=O)c1,.,.,.,.,.,.
CCOc1ccc2nc(NC(=O)Nc3ccccc3)sc2c1,.,.,.,.,.,.
CCC(=O)N1CCN(c2nc3ccccc3s2)CC1,.,.,.,.,.,.
CCN(CC)CCOC(=O)c1ccc(NC(=O)C2(c3ccccc3)CCCC2)cc1,.,.,.,.,35.7,.
COc1cc(/C=C2\SC(=S)N(NC(=O)c3ccc(O)c(OC)c3)C2=O)ccc1O,.,35.2,.,25.0,.,.
CCCCOC(=O)C1CN(c2ccccc2)N=C1C(C)=O (centres undefined),.,.,.,.,.,.
COc1ccc2ccccc2c1C1NC(=O)NC(C)=C1[N+](=O)[O-] (centres undefined),.,.,.,.,.,.
Cc1ccccc1NC(=O)Nc1nc(C(N)Cc2ccccc2)cs1 (centres undefined),.,36.3,.,.,.,.
CN1CCN(C(=S)NC(=O)c2ccco2)CC1,.,.,.,.,.,.
Cc1ccc(S(=O)(=O)Nc2cc(C)c(O)c(Sc3n[nH]c(C)n3)c2)cc1,.,.,.,.,.,.
COCCOc1nc2ccccc2nc1C,.,.,30,.,.,.
O=C(Nc1cccn(Cc2ccc(F)cc2)c1=O)NC1CCCCC1,.,.,.,.,.,.
COc1ccc(-c2nc(N3CCCCCC3)sc2C(=O)c2ccccc2)cc1,.,.,.,.,.,33.1
Cc1ccccc1C(=O)NC1CCN(Cc2nnnn2C2CCCC2)CC1,.,.,31.6,.,.,.
CCS(=O)(=O)N1CCC(NC(=O)C(Cc2cccc(OC)c2OC)NC(C)=O)CC1 (centres undefined),18,.,.,.,.,.
Cc1cccc(C)c1NC(=O)CN1CCN(C(=O)CN2C(=O)NC3(CCCCC3C)C2=O)CC1 (centres undefined),22.6,.,.,.,.,.
